Series [1] relates to Staphylococcus aureus. In words: Antibacterial activity against Staphylococcus aureus BK2395 in Swiss Webster mouse septicemia model assessed as increase in survival at 50 mg/kg, ip administered 4 to 48 hrs measured 3 times daily for 14 days. Type of series: functional, organism-based. Details: dose 50 mg/kg.
Series [2] can be described thus: Inhibition of Bacillus subtilis Sfp-PPTase using rhodamine-CoA/BHQ-2-YbbR as substrate preincubated for 15 mins followed by substrate addition by HTS assay.
Series [3] has as its target T1, L-aminoadipate-semialdehyde dehydrogenase-phosphopantetheinyl transferase (Homo sapiens) (UniProt Q9NRN7).
T1 sequence (whole entry): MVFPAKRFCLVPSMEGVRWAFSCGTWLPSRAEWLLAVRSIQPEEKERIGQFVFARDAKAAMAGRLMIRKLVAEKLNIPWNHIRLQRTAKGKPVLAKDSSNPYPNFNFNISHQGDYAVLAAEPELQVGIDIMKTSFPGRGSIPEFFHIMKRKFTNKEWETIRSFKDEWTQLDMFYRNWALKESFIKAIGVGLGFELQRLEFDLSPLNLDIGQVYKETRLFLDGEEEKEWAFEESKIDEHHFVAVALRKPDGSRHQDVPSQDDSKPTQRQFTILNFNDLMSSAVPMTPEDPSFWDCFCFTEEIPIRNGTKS
In words: Inhibition of human PPTase up to 125 uM by gel-based fluorescence assay.

Series [4] in a line: Inhibition of Bacillus subtilis AcpS-PPTase using rhodamine-CoA/BHQ-2-YbbR as substrate preincubated for 15 mins followed by substrate addition by HTS assay. A digest of the protocol:
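AcpS-PPTase at 100 nM final in 50 mM HEPES-Na pH 7.6, 10 mM MgCl2, 0.01% Nonidet P-40, 0.01% BSA; compound preincubated 15 min at room temperature, then rhodamine-CoA (5 μM final) and BHQ-2-YbbR (12.5 μM final) added. Fluorescence read (525 ex/598 em) at start and after 60 min; difference gives rate.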

For series [5], the system named is Bacillus subtilis. Put plainly: Antibacterial activity against Bacillus subtilis HM489 assessed as cellular ATP content after 5 hrs by BacTiter-Glo assay. As to conditions: HM489, 5 h. Type of series: functional, organism-based.
The subject of series [6] is Liver microsome. In words: Drug metabolism in human liver microsomes assessed as GSH adduct formation at 50 uM after 60 mins by LC-MS/MS analysis in presence of NADPH. Particulars: 1 h. Type of series: ADME.
Series [7] concerns HepG2. Put plainly: Cytotoxicity against human HepG2 cells assessed as cellular ATP content after 48 hrs by CellTiter-Glo assay. Type of series: cell-based. Particulars: HepG2, 48 h. Summed up: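 HepG2 cells exposed to compound; viability read as cellular ATP by luciferase-coupled CellTiter-Glo.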
On the technique in general: Cellular ATP, detected with luciferase, serves as a proxy for viable cell number.

Series [8] concerns Bacillus subtilis. In words: Antibacterial activity against Bacillus subtilis 168 assessed as disruption of cell membrane integrity at 10 times MIC after 15 mins by Syto9/propidium iodide staining-based BacLight LIVE/DEAD microscopic analysis. Type of series: functional, organism-based. Particulars: subsp. subtilis str. 168.
Series [9] deals with Bacillus subtilis. In words: Antibacterial activity against Bacillus subtilis 168 assessed as growth inhibition after 16 to 20 hrs by resazurin dye-based assay. Type of series: functional. Particulars: subsp. subtilis str. 168. A digest of the protocol:
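Broth microdilution. Test article from 1 μL DMSO in 50 μL cation-adjusted Mueller Hinton II (bacteria) or RPMI 1640 (fungi), plus ~1×10^3 cfu inoculum in the same medium. Incubated 16–20 h at 30–37 °C (48 h for fungi). MIC scored visually as the first well without growth; resazurin added for imaging.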

Active and inactive are the calls of the source. No cut-off for these calls is given here.

For the molecule `CN[C@H](CC(C)C)C(=O)N[C@H]1C(=O)N[C@@H](CC(N)=O)C(=O)N[C@H]2C(=O)N[C@H]3C(=O)N[C@H](C(=O)N[C@H](C(=O)O)c4cc(O)cc(O)c4-c4cc3ccc4O)[C@H](O)c3ccc(c(Cl)c3)Oc3cc2cc(c3O[C@@H]2O[C@H](CO)[C@@H](O)[C@H](O)[C@H]2O[C@H]2C[C@](C)(N)[C@H](O)[C@H](C)O2)Oc2ccc(cc2Cl)[C@H]1O`, the result in series [1] was Active.
For `Cc1cc(C)nc(NC(=S)N2CCN(Cc3cccc(C(F)(F)F)c3)CC2)c1`, half-maximal inhibition in series [2] (IC50) was put at 11.5 µM.
For the molecule `FC(F)(F)c1cccc(N2CCN(C(=S)Nc3ccccn3)CC2)c1`, it took 0.91 µM to reach half-maximal inhibition in [2] (IC50).
On to `Cc1cc(C)nc(NC(=S)N2CCN(c3ccc(Cl)cc3Cl)CC2)c1`, for which, in series [2], the 50% inhibitory concentration (IC50) is 1 µM.
In [2], `Cc1cc(C)nc(NC(=S)N2CCN(c3cccc(C#N)c3)CC2)c1` registered an IC50 of 1.6 µM.
In series [2], `COc1cc(OC)cc(N2CCN(C(=S)Nc3cc(C)cc(C)n3)CC2)c1` returned a 50% inhibitory concentration (IC50) of 2 µM.
`Cc1ccnc(NC(=S)N2CCN(c3cccc(N(C)C)c3)CC2)c1`: the IC50 in [2] stood at 5.8 µM.
In [2], `Cc1cc(C)nc(NC(=S)N2CCN(c3cc(C#N)cc(C#N)c3)CC2)c1` registered an IC50 of 0.65 µM.
On the same count and under the same terms, to `Cc1ccnc(NC(=N)N2CCN(c3cccc(C(F)(F)F)c3)CC2)c1` belongs at least 114 µM.
On to `Cc1ccnc(NC(=S)N2CCN(c3cccc(C(F)(F)F)c3)C[C@@H]2C)c1`, for which the IC50 in [2] was found to be 11.5 µM.
Same read-out and setting: as for `Cc1cc(C)nc(NC(=S)N2CCN(S(=O)(=O)c3cccc(C(F)(F)F)c3)CC2)c1`, the figure is 0.81 µM; as for `Cc1cc(C)nc(Nc2nnc(N3CCN(c4cccc(C(F)(F)F)c4)CC3)s2)c1`, at least 114 µM.
Same read-out and setting: to `Cc1ccnc(NC(=S)NCCNc2cccc(C(F)(F)F)c2)c1` belongs at least 114 µM.
For the molecule `Nc1ncnc2c1ncn2[C@@H]1O[C@H](COP(=O)(O)O)[C@@H](OP(=O)(O)O)[C@H]1O`, the inhibition result in [3] is “Active”.
Consider `Cc1cc(C)nc(NC(=S)N2CCN(c3ccc(Cl)cc3C(F)(F)F)CC2)c1`, for which the half-maximal inhibitory concentration (IC50) in series [4] is 10.2 µM; in series [5], 18.6 µM; in series [2], 0.58 µM; in [7], at least 114 µM. For the same molecule, the Drug metabolism result in [6] was “Not Active”.
Consider `Cc1cc(C)nc(NC(=S)N2CCN(c3cc(F)cc(F)c3)CC2)c1`, for which half-maximal inhibition in series [2] (IC50) required 1.3 µM.
Still for that read-out and setting: to `Cc1cc(C)nc(N/C(=N/C#N)N2CCN(c3cccc(C(F)(F)F)c3)CC2)c1` belongs at least 114 µM; to `Cc1ccnc(NC(=S)N2CCN(C)CC2)c1`, 6.5 µM; to `Cc1cc(C)nc(NC(=C(C#N)C#N)N2CCN(c3cccc(C(F)(F)F)c3)CC2)c1`, at least 114 µM.
For the molecule `COC(=O)c1ccnc(NC(=S)N2CCN(c3cccc(C(F)(F)F)c3)CC2)c1`, in [2], the IC50 was found to be 11.5 µM.
For the molecule `Cc1ccnc(NC(=S)N2CCN(c3ccc(C(F)(F)F)cc3)CC2)c1`, the IC50 in [2] was 1 µM.
For `Cc1cc(C)nc(NC(=S)N2CCNCC2)c1`, the 50% inhibitory concentration (IC50) in [2] came to 14.5 µM.
Turning to Cetyltrimethylammonium bromide, in [8], the result was Active. Also, the “growth inhibition (GI)” value in series [9] is “Active”.
In turn, `Cc1ccnc(NC(=S)N2CC3CN(c4cccc(C(F)(F)F)c4)CC3C2)c1` (configuration not stated) yielded an IC50 in series [2] of 0.73 µM.
`FC(F)(F)c1cccc(N2CCN(C(=S)Nc3ccc4cccnc4n3)CC2)c1` had an IC50 in series [2] of 1 µM.
Consider `Cc1cc(C)nc(NC(=S)N2CCN(c3nnc(C(F)(F)F)s3)CC2)c1`, for which, in [2], the half-maximal inhibitory concentration (IC50) turned out to be 1.6 µM.
Still for that read-out and setting: to `Cc1cc(C)cc(N2CCN(C(=S)Nc3cc(C)cc(C)n3)CC2)c1` belongs 1.6 µM.
Molecule `Cc1cccc(NC(=S)N2CCN(c3cccc(C(F)(F)F)c3)CC2)c1` yielded an IC50 in series [2] of at least 114 µM.
Take `Cc1cc(C)nc(NC(=S)N2CCN(c3ccc(C(F)(F)F)cn3)CC2)c1`: the half-maximal inhibitory concentration (IC50) in series [4] is 16.2 µM; in [5] it was 13.2 µM; in series [7], 15.8 µM.
Consider `Cc1ccnc(CC(=S)N2CCN(c3cccc(C(F)(F)F)c3)CC2)c1`, for which the midpoint of inhibition in [2], the IC50, lay at 5.76 µM.
For the molecule `Cc1cc(C)nc(NC(=S)N2CCN(c3cccc(S(C)(=O)=O)c3)CC2)c1`, 2.9 µM corresponded to half-maximal inhibition in series [2] (IC50).
Turning to `Cc1ccnc(NC(=S)NCCN(C)c2cccc(C(F)(F)F)c2)c1`, in [2], the IC50 was at least 114 µM.
`COc1cccc(NC(=S)N2CCN(c3cccc(C(F)(F)F)c3)CC2)n1` showed a concentration for half-maximal inhibition (IC50) in [2] of 1.5 µM.
Turning to `Cc1ccnc(NC(=S)N2CCCN(c3cccc(C(F)(F)F)c3)CC2)c1`, in series [2], the midpoint of inhibition, the IC50, lay at 1.6 µM.
`Cc1cc(C)nc(NC(=S)N2CCN(c3cc(Cl)c(Cl)c(Cl)c3)CC2)c1` registered a half-maximal inhibitory concentration (IC50) in series [2] of 0.29 µM.
For the molecule `Cc1cc(C)nc(NC(=S)N2CCN(c3cccc(Cl)c3Cl)CC2)c1`, the half-inhibitory concentration (IC50) in [2] stood at 1.6 µM.
Regarding `FC(F)(F)c1cccc(N2CCN(C(=S)Nc3cc(C(F)(F)F)ccn3)CC2)c1`, the IC50 in [2] is at least 114 µM.
Molecule `COc1ccnc(NC(=S)N2CCN(c3cccc(C(F)(F)F)c3)CC2)c1` gave an IC50 in series [2] of 1.2 µM.
`Cc1ccnc(NC(=S)NC2CCN(c3cccc(C(F)(F)F)c3)CC2)c1` showed an IC50 in series [2] of at least 114 µM.
In turn, `Cc1cc(C)nc(NC(=S)N2CCN(c3ccc(Cl)c(Cl)c3)CC2)c1` yielded a half-maximal inhibitory concentration (IC50) in series [2] of 0.91 µM.
As for `Cc1ccnc(NC(=S)N2CCC(Nc3cccc(C(F)(F)F)c3)CC2)c1`, the IC50 was 12.9 µM in series [4], 13.2 µM in series [5], 0.81 µM in series [2] and at least 114 µM in series [7].
Regarding `C/N=c1\nc(-c2ccccc2)n(-c2ccccc2)s1`, the inhibition result in series [3] is “Active”.
As for `Cc1cc(C)nc(NC(=S)N2CCN(c3ncc(C(F)(F)F)cc3Cl)CC2)c1`, the 50% inhibitory concentration (IC50) in series [4] is 18.6 µM; in [5], 36.2 µM; in [2], 0.86 µM; in series [7], 30 µM.
`Cc1ccnc(C(=S)N2CCN(c3cccc(C(F)(F)F)c3)CC2)c1`: the IC50 in series [2] is at least 114 µM.
On to `Cc1cc(C)nc(NC(=S)N2CCN(c3cc(C(F)(F)F)cc(C(F)(F)F)c3)CC2)c1`, for which the 50% inhibitory concentration (IC50) in series [2] came to 0.51 µM.
Turning to `O=C(N[C@H](CO)[C@H](O)c1ccc([N+](=O)[O-])cc1)C(Cl)Cl`, in series [8], the outcome was inactive. In series [9], the “growth inhibition (GI)” value was “Active”.
For the molecule `Cc1cc(C)nc(NC(=S)N2CCN(c3cccc(C(F)(F)F)c3)CC2)c1`, the 50% inhibitory concentration (IC50) in [2] worked out at 0.51 µM.
Molecule `Cc1ccnc(N(C)C(=S)N2CCN(c3cccc(C(F)(F)F)c3)CC2)c1` displayed an IC50 in series [2] of at least 114 µM.
For `FC(F)(F)c1cccc(N2CCN(C(=S)Nc3ccc4ccccc4n3)CC2)c1`, in series [2], the IC50 turned out to be 1.5 µM.
As to `Cc1ccnc(NC(=S)Nc2cccc(C(F)(F)F)c2)c1`, in [2], the IC50 was 22.9 µM.
On to `Cc1ccnc(NC(=S)N2CCN(c3cccc(C(F)(F)F)c3)C2)c1`, for which the IC50 in [2] stood at 0.81 µM.
`Cc1cc(C)nc(NC(=S)N2CCN(c3cc(Cl)cc(Cl)c3)CC2)c1` had a half-maximal inhibitory concentration (IC50) in [2] of 0.85 µM.
In the case of `Cc1ccnc(NC(=S)NC2CN(c3cccc(C(F)(F)F)c3)C2)c1`, the IC50 in [2] is at least 114 µM.
For the molecule `Cc1ccnc(NC(=S)N2CCN(c3ccccc3C(F)(F)F)CC2)c1`, the IC50 was 10.2 µM in series [4], 9.4 µM in series [5], 0.61 µM in series [2] and at least 114 µM in series [7].
For `Cc1ccnc(NC(=O)N2CCN(c3cccc(C(F)(F)F)c3)CC2)c1`, the IC50 in series [4] is at least 114 µM; in series [5], at least 114 µM; in series [2] it was at least 114 µM; in [7] it was 7 µM.
`FC(F)(F)c1cccc(N2CCN(C(=S)Nc3ccncc3)CC2)c1` returned an IC50 in series [2] of at least 114 µM.
In the case of `Cc1cc(C)nc(NC(=S)N2CCN(c3ccc(Cl)c(Cl)c3Cl)CC2)c1`, in [2], half-maximal inhibition (IC50) was put at 0.73 µM.

For orientation: IC50 means the point on the concentration scale where inhibition reaches its midpoint.
